Data set [1] has as its system H1299 cells. Kind of data set: Extracellular lactate assay. The class given is cell-based, human. To be noted: H1299, 1 and 2 μM, 48 h. In outline: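 H1299 seeded at 3.75 × 10⁴ or 7.5 × 10⁴ cells/well, then treated 48 h with 1 or 2 μM or with DMSO. Medium passed through a 3K cutoff filter at 14,000 × g, 15 min, 4°C. Lactate measured with a WST-based kit on medium diluted 1:20, in triplicate, against a standard curve. Values normalized to cell count and DMSO; three biological replicates.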

For data set [2], the system named is H1299 lung cancer cells. In words: WST-8 proliferation assay. The class given is cell-based. To be noted: Homo sapiens, NCI-H1299, 72 h, read-out: WST IC50. Put shortly: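 H1299 cells (RPMI/10% FBS) seeded the day before, then given serial half dilutions from 20 μM down to 0.078 μM for 72 h. WST-8 reagent added to the medium at 1:10, 2 h at 37°C, OD read at 450 nm; both adherent and non-adherent cells counted. Normalized to DMSO; IC₅₀ with 95% CI by nonlinear regression. Three biological × three technical replicates.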
(Tetrazolium assays rely on reduction of a dye to a coloured formazan, in cell work by metabolically active cells.)

Data set [3] deals with H1299 cells. Kind of data set: Mitochondrial structure by electron microscopy. To be noted: H1299, 48 h, 1 or 2 μM. The class given is cell-based, human. In outline: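 H1299 cells (1.75 × 10⁵ per 10 cm plate) exposed 48 h to 1 or 2 μM or to DMSO, then scraped and pelleted. Pellets fixed 4 h at room temperature in 2.0% paraformaldehyde/2.5% glutaraldehyde in 0.1 M cacodylate, pH 7.2. Post-fixed in 1.0% osmium tetroxide for 1 h; en bloc 2% aqueous uranyl acetate, 20 min, 60°C. Three biological replicates.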

For data set [4], the system named is H1299 cells. Kind of data set: 3D spheroid invasion assay. It is filed as cell-based, human. To be noted: H1299 spheroids in basement membrane matrix, 2 μM, 48 h. Put shortly: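 H1299 spheroids formed over 3 days from 3 × 10³ cells/well in low-attachment wells. Embedded in Matrigel containing 0.5, 1 or 2 μM compound, with compound also in the medium, and incubated 48 h. Imaged at Day 0 and Day 2 with a 4× objective; perimeter outlined. Invasion area = Day 2 area minus Day 0 area. At least four spheroids per treatment in each of three biological replicates.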

A short description of data set [5]: In vivo pharmacokinetics, single IP dose. The arrangement: species or system BALB/c mice. In outline:
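Female BALB/c mice (8–14 weeks) given 5 mg/kg by single IP injection in 1% DMSO/99% water. Plasma sampled at 0.25, 0.5, 1, 2, 4, 6, 8 and 24 h. Compound quantified by LC-MS/MS with calibration standards and QC samples. Terminal elimination half-life and maximum concentration derived; n = 3 mice per treatment.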

Data set [6] in a line: Caco-2 permeability assay. The class given is in vitro ADME. To be noted: human. In outline:
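Caco-2 monolayers grown to confluence on transwells, with integrity checked by TEER. Test compound (5 μM) added to the apical or the basolateral side to give transport direction. After 2 h, donor and receiver samples quantified by LC-MS/MS. Lucifer Yellow used to check leakage. Propranolol (high absorption) and digoxin (high efflux) served as controls.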
A general note: Caco-2 monolayers are a common model of the intestinal barrier.

In data set [7] the test system is H1299 lung cancer cells. In words: SRB proliferation assay. The class given is cell-based. To be noted: Homo sapiens, NCI-H1299, 72 h, read-out: SRB IC50. In outline: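 H1299 cells (RPMI/10% FBS) seeded the day before, then given serial half dilutions from 20 μM down to 0.078 μM for 72 h. Fixed in cold 10% TCA for 1 h and stained 15 min with 0.4% SRB. Washed with water and 1% acetic acid, dye dissolved in 10 mM Tris pH 10.5, OD read at 560 nm. Normalized to DMSO; IC₅₀ with 95% CI by nonlinear regression. Three biological × three technical replicates.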
(In general: In SRB staining, fixed cells bind dye roughly in proportion to their protein.)

Data set [8] has as its system H1299 cells. Kind of data set: TMRM flow cytometry with oligomycin. The class given is cell-based, human. To be noted: H1299, 1 μM, 48 h, + 1 μM oligomycin, mean of three replicates. Put shortly: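 H1299 cells (1.75 × 10⁵ per 10 cm plate) exposed 48 h to 1 μM or to DMSO. Attached and floating cells pooled and stained with 2 nM TMRM in phenol-red-free RPMI with 2% dialyzed FBS for 30 min at 37°C. Oligomycin (1 μM) added during the TMRM incubation, then flow cytometry. Three biological replicates.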

The mark [9] stands for this setting: female, BALB/c, mouse, plasma, ip, 5 mg/kg.

The text below walks through data of PMC11022046 (iScience, 2024).

Structures can show the parent of a compound that is named as a salt. Where only a bound is given, the exact number is not on record here.

What is called IC50 is the concentration at which inhibition is half-maximal. A word on the Cmax: it is the highest concentration seen after dosing. As a reminder, the half-life is the time in which the quantity being followed falls by half. In general, efflux ratio refers to a quotient of directional permeabilities that is used to spot active efflux.

For the compound `CCCCC(CC)CNC(=N)NC(=N)NCCCCCCNC(=N)NC(=N)NCC(CC)CCCC` (stereo not shown) [Alexidine, Alexidine dihydrochloride], the “effect on extracellular lactate” value in the data set with H1299 cells [1] is given as “increased lactate concentration”. The IC50 in the data set with H1299 lung cancer cells [2] stood at 2500 nM. Further, the “effect on mitochondrial structure” value with H1299 cells [3] is reported as “disrupted mitochondrial structure”. In the data set with H1299 cells [4], the “invasive area, % of the control” value is given as 36.8%. In data set [5] (setting [9]), this compound showed a Cmax of 268 ng/mL and a half-life of 9.5 h. In addition, in data set [5] (mice, IP), the tolerability in mice result is “tolerated in mice”. The efflux ratio at 2 h, 5 μM in data set [6] is over 5.37. In the data set on H1299 lung cancer cells [7], the IC50 came out at 1000 nM. Moreover, the “percentage of cells unable to hyperpolarize with oligomycin (TMRM-low population)” value in the data set on H1299 cells [8] is recorded as 18.1%.
